This note sets out measurements from ChEMBL document CHEMBL2163200, “Synthesis, biological evaluation, and structure-activity relationships of novel substituted N-phenyl ureidobenzenesulfonate derivatives blocking cell cycle progression in S-phase and inducing DNA double-strand breaks” (J Med Chem, 2012).

Calls of active or inactive are those of the source. The rule behind the calls is not given here.

In data set [1] the test system is Jurkat. Description: Cell cycle arrest in human Jurkat E6-1 cells assessed as accumulation at G0/G1 phase at 15 uM after 24 hrs by FACS flow cytometry. Format: functional. In short, it runs like this:
(§1)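 Jurkat E6 cells cultured in RPMI 1640 with 10% FBS at 37 °C, 5% CO2. Compounds serially diluted in medium, starting 50% above the M21 IC50. 4.0 × 10^5 cells were exposed for 24 h. Cells were washed with PBS, chicken red blood cells added as internal standard, and fixed in ice-cold EtOH. After 1 h on ice in PBS with 1 μg/mL DAPI, phase distribution was read by flow cytometry. DMSO-treated cells served as control.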
(In flow cytometry, cells or beads pass a laser one at a time.)

The next data set has as its system HT-1080. The data set is described as follows: Antitumor activity against human HT1080 cells xenografted in chicken chorioallantoic membrane assessed as inhibition of tumor growth at 30 ug per egg, iv administered on day 11 measured on day 17 by CAM assay. Format: functional. Summed up:
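HT-1080 fibrosarcoma cells (3.5 × 105/egg) were applied onto freshly exposed CAM of fertilized chicken eggs. On day 11, drug from a DMSO stock was diluted in Cremophor EL/99% ethanol/PBS (1/1/14 v/v) and 100 μL was injected into a vein under the CAM. Groups of 10–12 eggs were kept to day 17, embryos were euthanized at 4 °C for ≥4 h, and tumor wet weight was recorded.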
In general terms: In xenograft studies the graft and the host belong to different species.

Data set [2] is described as follows: Toxicity in fertilized chicken embryo assessed as mortality rate at 30 ug per egg, iv administered on day 11 measured on day 17 by CAM assay. To be noted: in vivo, read-out: Activity. Format: organism-based, Gallus gallus. In short, it runs like this:
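Fertilized chicken eggs grafted on the CAM with HT-1080 cells (3.5 × 105/egg) received a 100 μL intravenous injection under the CAM on day 11. The drug was diluted in Cremophor EL/99% ethanol/PBS (1/1/14 v/v). Groups held 10–12 eggs and were incubated until day 17, when dead embryos and signs of toxicity were counted per group.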

Data set [3] concerns Jurkat. Description: Cell cycle arrest in human Jurkat E6-1 cells assessed as accumulation at S phase at 15 uM after 24 hrs by FACS flow cytometry. Format: functional. Summed up: (§2)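 Jurkat E6 cells grown in RPMI 1640 with 10% FBS at 37 °C, 5% CO2. Compounds were serially diluted in medium starting 50% above the M21 IC50. 4.0 × 10^5 cells were exposed for 24 h, then washed and spiked with chicken red blood cells as internal standard. Cells were fixed in ice-cold ethanol, stained with 1 μg/mL DAPI on ice for 1 h, and phase distribution was read by flow cytometry. The control was 0.5% DMSO.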

Data set [4] relates to M21. Description: Cytotoxicity against human M21 cells after 48 hrs by SRB assay. Format: functional, cell-based. As to conditions: M21, 48 h. Summed up:
(§3)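 NCI sulforhodamine B protocol. Cells were grown in high-glucose DMEM with 5% FBS and seeded per well at 4 × 10^3 (HT-29), 3.5 × 10^3 (M21) or 3 × 10^3 (MCF-7), then allowed 24 h to attach. Serial dilutions from 200 μM to 780 nM final were applied in DMSO <0.5% for 48 h. Cells were fixed with cold TCA (10% final) and stained with SRB, with absorbance read at 530–568 nm. Growth inhibition was computed against day-0 plates, giving the 50% inhibitory concentration. At least two experiments in triplicate, CV <10%.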
(Sulforhodamine B stains cellular protein and so reports cell mass.)

For data set [5], the system named is Jurkat. Description: Cell cycle arrest in human Jurkat E6-1 cells assessed as accumulation at G2/M phase at 15 uM after 24 hrs by FACS flow cytometry. The class given is functional. In short, it runs like this: as §1
Data set [6] deals with M21. Description: Induction of DNA damage response in human M21 cells assessed as phosphorylation of H2AX into gammaH2AX at IC50 after 24 hrs by DAPI staining-based immunofluorescence assay. The class given is functional, cell-based. Summed up: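 M21 cells (1 × 10^5) on fibronectin-coated coverslips, grown 24 h, then exposed to agent for 24 h at 37 °C; 0.5% DMSO control. Fixed with 3.7% formaldehyde and permeabilized with 0.1% saponin/3% BSA. Probed with mouse anti-H2AX pS139 antibody for 2 h at room temperature. Nuclei counterstained with DAPI; nuclear γH2AX foci viewed by epifluorescence microscopy.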

The subject of data set [7] is Jurkat. Description: Cell cycle arrest in human Jurkat E6-1 cells assessed as accumulation at S phase at 29 uM after 24 hrs by FACS flow cytometry. Format: functional. Summed up:
(§4)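 Jurkat E6 T-lymphoblasts in RPMI 1640 with 10% FBS, 37 °C, 5% CO2. […] Chicken red blood cells were added as internal standard. Cells were fixed in ice-cold EtOH and stained with 1 μg/mL DAPI on ice for 1 h before flow cytometry of phase distribution. Vehicle control was 0.5% DMSO.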

Data set [8] deals with Jurkat. Description: Cell cycle arrest in human Jurkat E6-1 cells assessed as accumulation at G2/M phase at 29 uM after 24 hrs by FACS flow cytometry. Format: functional. Summed up:
as §2

The next data set has as its system HT-29. The data set is described as follows: Cytotoxicity against human HT-29 cells after 48 hrs by SRB assay. The class given is functional, cell-based. As to conditions: HT-29, 48 h. Summed up:
as §3

The subject of data set [9] is Jurkat. Description: Cell cycle arrest in human Jurkat E6-1 cells assessed as accumulation at G0/G1 phase at 29 uM after 24 hrs by FACS flow cytometry. The class given is functional. Summed up:
as §1

Data set [10] deals with Jurkat. Description: Cell cycle arrest in human Jurkat E6-1 cells assessed as accumulation at G2/M phase at 1.7 uM after 24 hrs by FACS flow cytometry. Format: functional. In short, it runs like this: as §1
The test system of data set [11] is Jurkat. The data set is described as follows: Cell cycle arrest in human Jurkat E6-1 cells assessed as accumulation at G0/G1 phase at 1.7 uM after 24 hrs by FACS flow cytometry. The class given is functional. In short, it runs like this: as §1
For another data set, the system named is MCF7. Description: Cytotoxicity against human MCF7 cells after 48 hrs by SRB assay. The class given is functional, cell-based. As to conditions: MCF7, 48 h. Summed up: as §3
Data set [12] relates to Jurkat. Description: Cell cycle arrest in human Jurkat E6-1 cells assessed as accumulation at S phase at 1.7 uM after 24 hrs by FACS flow cytometry. Format: functional. Summed up: as §2
Data set [13] concerns Jurkat. Description: Cell cycle arrest in human Jurkat E6-1 cells assessed as accumulation at S phase at 9.3 uM after 24 hrs by FACS flow cytometry. The class given is functional. In short, it runs like this:
as §4

Data set [14] has as its system Jurkat. The data set is described as follows: Cell cycle arrest in human Jurkat E6-1 cells assessed as accumulation at G0/G1 phase at 9.3 uM after 24 hrs by FACS flow cytometry. The class given is functional. Summed up:
as §1

The subject of data set [15] is Jurkat. Description: Cell cycle arrest in human Jurkat E6-1 cells assessed as accumulation at G2/M phase at 9.3 uM after 24 hrs by FACS flow cytometry. Format: functional. Summed up:
as §2

Data set [16] deals with Jurkat. Description: Cell cycle arrest in human Jurkat E6-1 cells assessed as accumulation at G0/G1 phase at 8.3 uM after 24 hrs by FACS flow cytometry. Format: functional. Summed up:
as §1

Data set [17] deals with Jurkat. The data set is described as follows: Cell cycle arrest in human Jurkat E6-1 cells assessed as accumulation at G2/M phase at 8.3 uM after 24 hrs by FACS flow cytometry. Format: functional. In short, it runs like this: as §2
In data set [18] the test system is Jurkat. Description: Cell cycle arrest in human Jurkat E6-1 cells assessed as accumulation at S phase at 8.3 uM after 24 hrs by FACS flow cytometry. Format: functional. In short, it runs like this: as §4
Data set [19] concerns Jurkat. Description: Cell cycle arrest in human Jurkat E6-1 cells assessed as accumulation at S phase at 63 uM after 24 hrs by FACS flow cytometry. The class given is functional. In short, it runs like this:
as §4

For data set [20], the system named is Jurkat. Description: Cell cycle arrest in human Jurkat E6-1 cells assessed as accumulation at G2/M phase at 63 uM after 24 hrs by FACS flow cytometry. Format: functional. In short, it runs like this:
as §2

In data set [21] the test system is Jurkat. Description: Cell cycle arrest in human Jurkat E6-1 cells assessed as accumulation at G0/G1 phase at 63 uM after 24 hrs by FACS flow cytometry. Format: functional. Summed up: as §1

One may read the TGI as the reduction of tumour growth relative to the control group. As usually defined, the IC50 is the midpoint of a concentration-inhibition curve. In the case of `CCc1ccccc1OS(=O)(=O)c1ccc(NC(=O)NCCCCl)cc1`, the Activity in the data set on Jurkat [1] was 26%; in the data set with Jurkat [3], 63%; in the data set with Jurkat [5] it was 11%. In the data set on HT-1080, the TGI is reported as 68%. For the same compound, in data set [2], the mortality at 6 days was determined as 0%. Also, the IC50 in the data set on M21 [4] was found to be 15 µM. Also, the result in the data set with M21 [6] was Active.

As to `CCCc1ccccc1NS(=O)(=O)c1ccc(NC(=O)NCCCl)cc1`, the Activity with Jurkat [7] is 44%; in the data set on Jurkat [8] it was 28%; in the data set on Jurkat [9] it was 28%. Moreover, the figures for the IC50 with M21 [4] and in the data set with HT-29 were 29 µM and 21 µM, respectively.

With `CCCc1ccccc1OS(=O)(=O)c1ccc(NC(=O)NCCCl)cc1`, the TGI in the data set with HT-1080 is reported as 49%. The figures for the Activity in the data set on Jurkat [10], in the data set with Jurkat [11] and in the data set on Jurkat [12] were 11%, 16% and 73%, respectively. The IC50 came out at 3.6 µM in the data set with MCF7, 2.1 µM with M21 [4] and 2.5 µM in the data set with HT-29. The outcome in the data set with M21 [6] was Active.

Consider `CCc1ccccc1OS(=O)(=O)c1ccc(NC(=O)NCCCl)cc1`, for which the values for the Activity in the data set on Jurkat [13], in the data set on Jurkat [14] and in the data set with Jurkat [15] were 77%, 6% and 17%, respectively. Besides, the TGI in the data set on HT-1080 is reported as 49%. In addition, the IC50 in the data set on MCF7 came to 19 µM; in the data set with M21 [4] it was 13 µM; in the data set with HT-29, 17 µM. Besides, in the data set with M21 [6], the outcome was Active.

As to `Cc1ccccc1OS(=O)(=O)c1ccc(NC(=O)NCCCCl)cc1`, the Activity in the data set on Jurkat [16] turned out to be 20%; in the data set on Jurkat [17] it was 10%; in the data set on Jurkat [18], 70%. The IC50 was found to be 27 µM in the data set on MCF7 and 25 µM in the data set on M21 [4]. Moreover, the outcome with M21 [6] was Active.

Turning to `Cc1ccccc1NS(=O)(=O)c1cccc(NC(=O)NCCCl)c1`, the Activity is 45% with Jurkat [19], 14% in the data set with Jurkat [20] and 41% in the data set on Jurkat [21]. Further, the IC50 is 86 µM in the data set on MCF7, 91 µM in the data set with M21 [4] and 71 µM in the data set with HT-29.
